Three compounds from ChEMBL document CHEMBL3232854, “Agonists for the adenosine A1 receptor with tunable residence time. A Case for nonribose 4-amino-6-aryl-5-cyano-2-thiopyrimidines” (J Med Chem, 2014) can be followed below.

As usually defined, the EC50 is the concentration needed to bring the measured effect to its halfway point. In general, Ki refers to a measure of affinity in units of concentration, obtained from inhibition or displacement. A high value points to weaker binding. In general, inhibition refers to the percentage by which the read-out fell short of the control. Higher therefore signals strong suppression. The Emax is the maximal effect, on the per cent scale that the assay sets.

The target in test [1] is T1, Adenosine receptor A1 (Homo sapiens, UniProt P30542).
T1 sequence (P30542 whole entry): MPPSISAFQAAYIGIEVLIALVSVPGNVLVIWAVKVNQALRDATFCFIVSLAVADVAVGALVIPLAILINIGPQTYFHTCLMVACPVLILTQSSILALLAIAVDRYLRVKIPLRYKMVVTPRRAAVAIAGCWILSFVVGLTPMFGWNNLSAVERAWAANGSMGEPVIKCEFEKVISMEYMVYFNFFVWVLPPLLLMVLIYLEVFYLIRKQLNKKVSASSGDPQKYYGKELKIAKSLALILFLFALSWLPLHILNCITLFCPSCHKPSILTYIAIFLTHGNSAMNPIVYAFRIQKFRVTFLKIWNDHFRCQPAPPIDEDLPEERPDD
The test is described as follows: Agonist activity at adenosine A1 receptor (unknown origin) expressed in CHO cells assessed as […] in intracellular cAMP level by RIA. The format is functional, cell-based. (In general: Changes in cAMP serve as a functional read-out for many G protein-coupled receptors.)

Test [2] deals with T2, Adenosine receptor A1 (Homo sapiens) (UniProt P30542).
T2 sequence (whole entry): T1 sequence (P30542 whole entry)
The experiment in a line: Ratio for displacement of [3H]DPCPX from human adenosine A1 receptor expressed in CHO cell membranes at 10 times Ki after 15 mins by dual-point competition association assay to ratio for displacement of [3H]DPCPX from human adenosine A1 receptor expressed in CHO cell membranes 10 times Ki after 120 mins by dual-point competition association assay. In general terms: Loss of bound radioactivity is the signal in a displacement assay; it reports binding, not function.

Test [3] addresses T1, Adenosine receptor A1. The experiment in a line: Displacement of [3H]DPCPX from human adenosine A1 receptor expressed in CHO cell membranes after 1 hr by beta scintillation counting analysis. The method in brief:
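Membranes from CHO cells stably expressing human A1 receptor (5 μg protein) incubated with [3H]DPCPX in 25 mM Tris-HCl pH 7.4, 5 mM MgCl2, 0.1% CHAPS, 1 h at 25 °C; nonspecific binding with 100 μM CPA; GF/B filtration, three ice-cold washes, scintillation counting. Single 1 μM points from ≥2 experiments in duplicate; Ki by nonlinear regression (radioligand KD 1.6 nM), ≥3 experiments in duplicate.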

Test [4] concerns the target Adenosine receptor A2a (Homo sapiens) (UniProt P29274). The experiment in a line: Displacement of [3H]ZM241385 from human adenosine A2A receptor expressed in HEK293 cell membranes at 1 uM after 2 hrs by beta scintillation counting analysis relative to control. The method in brief:
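HEK 293 membranes stably expressing human A2A receptor (25 μg protein) incubated with [3H]ZM241385 in 50 mM Tris-HCl pH 7.4, 2 h at 25 °C; compounds at 1 μM; nonspecific binding with 100 μM CPA; GF/B filtration, ice-cold washes, scintillation counting; ≥2 experiments in duplicate.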

Test [5] concerns the target T3, Adenosine receptor A2b (Homo sapiens, UniProt P29275).
T3 sequence (P29275 whole entry): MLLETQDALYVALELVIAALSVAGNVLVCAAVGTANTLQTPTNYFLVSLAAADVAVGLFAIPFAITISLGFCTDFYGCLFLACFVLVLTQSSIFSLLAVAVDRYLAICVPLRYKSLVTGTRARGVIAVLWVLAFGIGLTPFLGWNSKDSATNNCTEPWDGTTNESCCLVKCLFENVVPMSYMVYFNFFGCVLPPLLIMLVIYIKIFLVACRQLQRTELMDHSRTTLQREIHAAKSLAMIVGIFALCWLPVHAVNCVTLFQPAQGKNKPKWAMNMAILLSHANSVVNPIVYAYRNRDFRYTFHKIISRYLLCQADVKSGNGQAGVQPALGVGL
The test is described as follows: Displacement of [3H]PSB603 from human adenosine A2B receptor expressed in CHO cell membranes after 2 hrs by beta scintillation counting analysis.

For test [6], the target named is T2, Adenosine receptor A1 (Homo sapiens). The test is described as follows: Agonist activity human adenosine A1 receptor expressed in CHO cell membranes assessed as stimulation of [35S]GTPgammaS binding at 100 times Ki preincubated for 30 mins followed by radioligand addition measured after 90 mins by beta scintillation counting analysis relative to N6-cyclopentyladenosine. Type of test: functional. In general terms: GTPγS resists hydrolysis and so accumulates on activated G proteins.

For test [7], the target named is T4, Adenosine receptor A3 (Homo sapiens) (UniProt P0DMS8).
T4 sequence (whole entry): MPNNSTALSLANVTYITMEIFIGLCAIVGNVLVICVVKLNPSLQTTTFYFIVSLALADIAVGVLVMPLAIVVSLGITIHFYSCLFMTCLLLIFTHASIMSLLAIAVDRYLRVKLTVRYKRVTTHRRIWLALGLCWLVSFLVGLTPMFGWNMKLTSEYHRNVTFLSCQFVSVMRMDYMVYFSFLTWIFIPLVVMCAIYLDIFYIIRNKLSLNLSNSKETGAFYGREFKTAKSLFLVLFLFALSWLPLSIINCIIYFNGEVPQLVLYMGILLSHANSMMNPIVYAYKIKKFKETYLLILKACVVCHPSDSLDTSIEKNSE
The experiment in a line: Displacement of [3H]PSB11 from human adenosine A3 receptor expressed in CHO cell membranes at 1 uM after 2 hrs by beta scintillation counting analysis relative to control. The method in brief: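 CHO membranes stably expressing human A3 receptor (45 μg protein) incubated with [3H]PSB11 and 1 μM compound in 50 mM Tris-HCl pH 8.0, 10 mM MgCl2, 1 mM EDTA, 0.01% CHAPS, 2 h at 25 °C; nonspecific binding with 100 μM NECA; filtration, washes without CHAPS, scintillation counting; ≥2 experiments in duplicate.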

Test [8] has as its target T1, Adenosine receptor A1. The test is described as follows: Agonist activity at human adenosine A1 receptor expressed in HEK293 cells assessed as […] in intracellular cAMP level after 30 mins by EIA. Type of test: functional, cell-based.

Adenosine receptor A2a (Homo sapiens), sequence (P29274 whole entry): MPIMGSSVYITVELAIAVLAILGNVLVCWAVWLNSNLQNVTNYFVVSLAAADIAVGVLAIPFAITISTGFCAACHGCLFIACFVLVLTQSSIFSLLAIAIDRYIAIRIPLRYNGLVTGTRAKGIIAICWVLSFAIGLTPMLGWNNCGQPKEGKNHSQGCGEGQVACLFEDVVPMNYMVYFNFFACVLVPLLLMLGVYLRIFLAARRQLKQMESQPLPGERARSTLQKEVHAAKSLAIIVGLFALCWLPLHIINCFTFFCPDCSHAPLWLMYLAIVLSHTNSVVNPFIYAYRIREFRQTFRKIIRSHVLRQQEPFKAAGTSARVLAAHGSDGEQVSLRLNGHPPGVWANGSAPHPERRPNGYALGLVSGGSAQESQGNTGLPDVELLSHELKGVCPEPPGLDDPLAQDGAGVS

With `N#Cc1c(N)nc(SCc2csc(-c3ccc(Cl)cc3)n2)c(C#N)c1-c1ccc(OCCO)cc1` [CAPADENOSON], in test [1], the half-maximal effective concentration (EC50) was determined as 0.1 nM. In test [2], the Ratio is 1.42.
In the case of `N#Cc1c(N)nc(SCc2cscn2)nc1-c1ccc2c(c1)OCO2`, the Ki in test [3] was 9.7 nM; in test [5], 42 nM. Besides, the inhibition was 31% in test [4] and 35% in test [7]. The Ratio in test [2] is 0.93. In addition, in test [6], the Emax turned out to be 27%.
Turning to `CCN(CC)CCN1CCN(C(=O)CCc2cccc(CSc3nc(N)c(C#N)c(-c4ccc(NC(C)=O)cc4)n3)n2)CC1`, the half-maximal effective concentration (EC50) in test [8] was 1 nM.
